Results as given in ChEMBL document CHEMBL3232883, “Triaryl-substituted Schiff bases are high-affinity subtype-selective ligands for the estrogen receptor” (J Med Chem, 2014).
Calls of active or inactive are those of the source. The calls are words filed in the database; no cut-off is given here.

Experiments:
[1] = target: T1, Estrogen receptor (Homo sapiens) (UniProt P03372); experiment: Displacement of [3H]-estradiol from human full-length ERalpha after 18 to 24 hrs by competitive radiometric binding assay relative to estradiol
T1 sequence (whole entry): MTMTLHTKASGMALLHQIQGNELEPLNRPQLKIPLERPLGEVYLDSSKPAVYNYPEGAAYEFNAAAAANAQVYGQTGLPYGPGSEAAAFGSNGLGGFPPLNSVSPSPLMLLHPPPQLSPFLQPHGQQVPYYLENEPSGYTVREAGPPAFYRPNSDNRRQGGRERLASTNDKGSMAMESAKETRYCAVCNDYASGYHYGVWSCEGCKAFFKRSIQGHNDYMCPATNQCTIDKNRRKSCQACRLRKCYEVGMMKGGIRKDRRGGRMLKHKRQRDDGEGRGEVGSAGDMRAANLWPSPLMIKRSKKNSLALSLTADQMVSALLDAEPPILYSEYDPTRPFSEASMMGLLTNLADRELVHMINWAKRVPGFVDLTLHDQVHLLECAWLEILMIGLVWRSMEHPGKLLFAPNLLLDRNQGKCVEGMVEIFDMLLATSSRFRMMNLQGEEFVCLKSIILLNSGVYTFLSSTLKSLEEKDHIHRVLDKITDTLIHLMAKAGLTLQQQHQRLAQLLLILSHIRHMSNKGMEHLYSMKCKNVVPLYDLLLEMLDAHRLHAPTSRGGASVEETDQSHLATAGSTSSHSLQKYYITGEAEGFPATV

Estrogen receptor beta [2] = target: T2, Estrogen receptor beta (Homo sapiens, UniProt Q92731); experiment: Displacement of [3H]-estradiol from human full-length ERbeta after 18 to 24 hrs by competitive radiometric binding assay relative to estradiol
T2 sequence (Q92731 whole entry): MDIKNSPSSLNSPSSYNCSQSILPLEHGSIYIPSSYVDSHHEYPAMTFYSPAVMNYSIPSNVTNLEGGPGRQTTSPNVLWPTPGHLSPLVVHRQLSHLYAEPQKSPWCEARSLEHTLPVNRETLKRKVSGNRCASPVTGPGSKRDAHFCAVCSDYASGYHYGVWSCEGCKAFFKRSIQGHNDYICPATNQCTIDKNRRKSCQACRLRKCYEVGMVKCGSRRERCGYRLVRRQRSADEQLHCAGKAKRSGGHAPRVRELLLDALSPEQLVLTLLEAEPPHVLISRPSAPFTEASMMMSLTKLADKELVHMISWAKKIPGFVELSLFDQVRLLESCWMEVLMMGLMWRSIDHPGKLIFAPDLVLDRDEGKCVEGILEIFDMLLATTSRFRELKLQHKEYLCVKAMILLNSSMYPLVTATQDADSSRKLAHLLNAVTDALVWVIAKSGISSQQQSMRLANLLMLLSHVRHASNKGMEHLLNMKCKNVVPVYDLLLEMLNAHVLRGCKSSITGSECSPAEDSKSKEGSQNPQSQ

Homo sapiens = species: Homo sapiens; experiment: Selectivity ratio of RBA for human full length ERbeta to RBA for human full-length ERalpha
Estrogen receptor = target: T3, Estrogen receptor (Homo sapiens, UniProt P03372); experiment: Agonist activity at ERalpha (unknown origin) expressed in human HepG2 cells assessed as transcriptional activation after 24 hrs by ERE-luciferase reporter gene assay; type: cell-based
T3 sequence (P03372 whole entry): T1 sequence (whole entry)
Procedure, shortened: (§1)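 HepG2 cells were grown in DMEM with 10% FBS and transfected with a 3×ERE-luciferase reporter plus an ERα or ERβ expression vector. The next day cells were moved to phenol red-free medium with 10% charcoal-dextran-stripped FBS, plated at 20 000 cells/well and left overnight. Ligand was then added as a 12-point dose curve from 10 μM to 100 pM. Luciferase was read after 24 h, normalized to DMSO as 0% and the top of the E2 curve as 100%.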

[3] = target: T1, Estrogen receptor (Homo sapiens); experiment: Agonist activity at ERalpha (unknown origin) expressed in human HepG2 cells assessed as transcriptional activation after 24 hrs by ERE-luciferase reporter gene assay relative to 17beta-estradiol; type: cell-based
Procedure, shortened: (§2)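 HepG2 cells were cotransfected with a 3×ERE-luciferase reporter (10 μg) plus an ERα or ERβ expression vector (1.6 μg) per 10 cm dish. The next day they were replated at 20 000 cells/well in phenol red-free medium with 10% charcoal-dextran-stripped FBS and held overnight. Cells were then dosed over a 12-point range of 10 μM to 100 pM. Luciferase was read after 24 h, with DMSO set as 0% and the top of the E2 curve as 100%.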

Estrogen receptor beta [4] = target: T2, Estrogen receptor beta; experiment: Agonist activity at ERbeta (unknown origin) expressed in human HepG2 cells assessed as transcriptional activation after 24 hrs by ERE-luciferase reporter gene assay; type: cell-based; procedure, shortened: as §1
Estrogen receptor beta [5] = target: T2, Estrogen receptor beta; experiment: Agonist activity at ERbeta (unknown origin) expressed in human HepG2 cells assessed as transcriptional activation after 24 hrs by ERE-luciferase reporter gene assay relative to 17beta-estradiol; type: cell-based; procedure, shortened: as §2
[6] = target: T1, Estrogen receptor (Homo sapiens); experiment: Antagonist activity at ERalpha (unknown origin) expressed in human HepG2 cells assessed as inhibition of transcriptional activation after 24 hrs by ERE-luciferase reporter gene assay relative to 17beta-estradiol; type: cell-based
Procedure, shortened: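 Antagonist mode used HepG2 cells cotransfected with a 3×ERE-luciferase reporter plus an ERα expression vector and steroid-deprived in phenol red-free medium with 10% charcoal-dextran-stripped FBS. Cells received 10 nM estradiol together with increasing compound concentrations across a 10 μM to 100 pM dose curve. Luciferase was measured after 24 h and normalized to DMSO (0%) and the top of the E2 curve (100%).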

Estrogen receptor beta [7] = target: T2, Estrogen receptor beta; experiment: Antagonist activity at ERbeta (unknown origin) expressed in human HepG2 cells assessed as inhibition of 17beta-estradiol-induced transcriptional activation after 24 hrs by ERE-luciferase reporter gene assay; type: cell-based
Procedure, shortened: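 ERβ-transfected, steroid-deprived HepG2 cells carrying a 3×ERE-luciferase reporter were co-treated with 10 nM estradiol and test ligand over a range of 10 μM to 100 pM. Luciferase was read after 24 h, with each plate normalized to DMSO (0%) and the maximal E2 response (100%). IC50 and % efficacy were derived from the dose curves.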

HepG2 = experiment: Agonist activity at ERalpha (unknown origin) harboring N-terminal AF1 domain deleted mutant expressed in human HepG2 cells assessed as transcriptional activation after 24 hrs by ERE-luciferase reporter gene assay; type: cell-based

SMILES	RBA [1]	RBA (Estrogen receptor beta [2])	Selectivity ratio (Homo sapiens)	EC50 (Estrogen receptor)	Efficacy [3]	EC50 (Estrogen receptor beta [4])	Efficacy (Estrogen receptor beta [5])	Efficacy [6]	IC50 (Estrogen receptor beta [7])	Activity (HepG2)
Oc1ccc(N=C(c2ccc(O)cc2)c2ccc(O)cc2)cc1	1.86%	0.99%	0.5	14 nM	95%	332 nM	16%	111%	300 nM	inactive
Cc1cccc(/N=C(\c2ccc(O)cc2)c2ccc(O)cc2O)c1	15.3%	38.1%	2.5	14 nM	95%		9%	101%	51 nM	inactive
Oc1ccc(C(=Nc2cccc(Cl)c2)c2ccc(O)cc2)cc1	41.8%	114%	2.5	10 nM	102%		10%	109%	16 nM	inactive
Oc1ccc(C(=Nc2ccccc2)c2ccc(O)cc2)cc1	14.1%	31.5%	2.2	3 nM	110%		34%	126%	13 nM	
Oc1ccc(/N=C(\c2ccc(O)cc2)c2ccc(O)cc2O)cc1	2.25%	1.23%	0.5	7 nM	97%		51%	108%	417 nM	inactive
Oc1ccc(/C(=N\c2cccc(C(F)(F)F)c2)c2ccc(O)cc2O)cc1	28.2%	72.1%	2.6	57 nM	100%		11%	95%	28 nM	inactive
Oc1ccc(C(=Nc2ccc(Br)cc2)c2ccc(O)cc2)cc1	41.5%	94.1%	2.3	1 nM	105%		11%	128%	6 nM	inactive
Cc1cccc(C)c1N=C(c1ccc(O)cc1)c1ccc(O)cc1	1.56%	2.91%	1.9							
Oc1ccc(C(=Nc2ccc(Cl)cc2)c2ccc(O)cc2)cc1	49.2%	127%	2.6	2 nM	114%		9%	138%	9 nM	inactive
Oc1ccc(/C(=N\c2ccccc2)c2ccc(O)cc2O)cc1	14.6%	18.5%	1.3	7 nM	102%	628 nM	25%	134%	6 nM	
Oc1ccc(/C(=N\c2ccc(F)cc2)c2ccc(O)cc2O)cc1	21.1%	27.7%	1.3	10 nM	108%		23%	124%	139 nM	inactive
Oc1ccc(/C(=N\c2cccc(Cl)c2)c2ccc(O)cc2O)cc1	37.6%	61.6%	1.6	15 nM	117%		15%	118%	67 nM	inactive
COc1ccc(/N=C(\c2ccccc2)c2ccc(O)cc2O)cc1	11.3%	5.55%	0.49							
COc1ccc(/C(=N\c2ccc(O)cc2)c2ccc(O)cc2O)cc1	11.9%	39.2%	3.2							
Oc1ccc(/C(=N\c2ccccc2Cl)c2ccc(O)cc2O)cc1	96.7%	77.9%	0.8	0.1 nM	113%		54%	136%	6 nM	inactive
Oc1ccc(C(=Nc2ccccc2Cl)c2ccc(O)cc2)cc1	62.8%	97%	1.5	1 nM	104%		37%	83%	19 nM	inactive
COc1ccc(/N=C(\c2ccc(O)cc2)c2ccc(O)cc2O)cc1	10.5%	5.33%	0.5	17 nM	102%	276 nM	38%	102%		
C/C(=N\c1ccc(O)cc1)c1ccc(O)cc1	< 3%	< 3%								
Oc1ccc(/C(=N\c2ccc(Br)cc2)c2ccc(O)cc2O)cc1	64.6%	70.3%	1.1	9 nM	113%	12500 nM	24%	111%	100 nM	inactive
Cc1ccc(/N=C(\c2ccc(O)cc2)c2ccc(O)cc2O)cc1	9.12%	17.1%	1.9	16 nM	103%	10900 nM	20%	122%	241 nM	inactive
Oc1ccc(C(=Nc2cccc(C(F)(F)F)c2)c2ccc(O)cc2)cc1	33.4%	139%	4.2	23 nM	89%		3%	104%	24 nM	inactive
Cc1ccc(N=C(c2ccc(O)cc2)c2ccc(O)cc2)cc1	10%	20.1%	2				7%		45 nM	inactive
COc1ccc(N=C(c2ccc(O)cc2)c2ccc(O)cc2)cc1	4.41%	3.98%	0.9							
Cc1cccc(N=C(c2ccc(O)cc2)c2ccc(O)cc2)c1	13.2%	69.2%	5.2	5 nM	109%		13%	93%	41 nM	inactive
Oc1ccc(/N=C/c2ccccc2O)cc1	< 3%	< 3%								
Cc1ccccc1/N=C(\c1ccc(O)cc1)c1ccc(O)cc1O	53.3%	45.1%	0.9		111%	2 nM	31%	100%	16 nM	inactive
Cc1ccccc1N=C(c1ccc(O)cc1)c1ccc(O)cc1	40.6%	116%	2.8	7 nM	103%		8%	149%	6 nM	inactive
Oc1ccc(C(=Nc2ccc(F)cc2)c2ccc(O)cc2)cc1	19.7%	45.6%	2.3	2 nM	114%		10%	113%	7 nM	inactive
